ChEMBL document CHEMBL3997810, “A Novel Potent Anticancer Compound Optimized from a Natural Oridonin Scaffold Induces Apoptosis and Cell Cycle Arrest through the Mitochondrial Pathway” (J Med Chem, 2017)
The source made the active and inactive calls. No cut-off for these calls is given here.

Key:
Bel-7402 [1] = assay: Antiproliferative activity against human Bel7402 cells at 1 uM after 72 hrs by MTT assay; assay type: functional, cell-based
MGC-803 = assay: Antiproliferative activity against human MGC803 cells after 72 hrs by MTT assay; assay type: functional, cell-based; conditions: MGC-803, 72 h
Outline: (§1)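 MGC-803 and MCF-7 cells grown in DMEM (MCF-7 with 1× NEAA); Bel-7402 and K562 grown in RPMI 1640; all media with 10% FBS. Cells seeded at 3500/well, pre-incubated 24 h, then exposed to compounds in fresh medium (DMSO ≤0.25%) for 72 h at 37 °C. MTT read-out at 570 nm. Quadruplicate wells, repeated three times; means ± SD (n = 3).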

Bel-7402 [2] = assay: Antiproliferative activity against human Bel7402 cells after 72 hrs by MTT assay; assay type: functional, cell-based; conditions: Bel-7402, 72 h; outline: as §1
MCF7 [3] = assay: Antiproliferative activity against human MCF7 cells after 72 hrs by MTT assay; assay type: functional, cell-based; conditions: MCF7, 72 h; outline: as §1
K562 = assay: Antiproliferative activity against human K562 cells after 72 hrs by MTT assay; assay type: functional, cell-based; conditions: K562, 72 h; outline: as §1
KB 3-1 = assay: Antiproliferative activity against human KB-3-1 cells after 48 hrs by MTT assay; assay type: functional, cell-based; conditions: KB 3-1, 48 h
Outline: (§2)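 Colorimetric MTT assay. KB-3-1, NCI-H460 and Bel-7404 cells were seeded at 4000 cells/well; resistant KB/CP4, NCI-H460/MX20 and Bel-7404/CP20 were seeded at 7000 cells/well. Cells were pre-incubated 24 h at 37 °C, 5% CO2, then exposed to a compound concentration series for 48 h with DMSO ≤0.25%. Absorbance read at 570 nm. Quadruplicate wells, three repeats; means ± SD.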

[4] = Antiproliferative activity against human KB/CP4 cells after 48 hrs by MTT assay; assay type: functional, cell-based; conditions: KB/CP4, 48 h; outline: as §2
NCI-H460 = assay: Antiproliferative activity against human NCI-H460 cells after 48 hrs by MTT assay; assay type: functional, cell-based; conditions: NCI-H460, 48 h; outline: as §2
[5] = Antiproliferative activity against human NCI-H460/MX20 cells after 48 hrs by MTT assay; assay type: functional, cell-based; conditions: NCI-H460/MX20, 48 h; outline: as §2
BEL-7404 tumor cell line = assay: Antiproliferative activity against human Bel7404 cells after 48 hrs by MTT assay; assay type: functional, cell-based; conditions: BEL-7404, 48 h; outline: as §2
[6] = Antiproliferative activity against human BEL7404/CP20 cells after 48 hrs by MTT assay; assay type: functional, cell-based; conditions: BEL7404/CP20, 48 h; outline: as §2
MCF7 [7] = assay: Cytotoxicity against human MCF7 cells at 10 to 50 uM after 24 hrs by LDH assay; assay type: functional, cell-based
Outline: (§3)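 Membrane integrity assay on MCF-7 and Bel-7402 cells seeded at ~5 × 10^3 per well for 24 h, then given compounds at 10, 20 or 50 μM. Culture medium collected and assayed with CytoTox-ONE LDH reagent for 10 min, followed by stop solution. Fluorescence read at Ex 560/Em 590 nm. Expressed as percentage of unstimulated cells.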

Bel-7402 [8] = assay: Cytotoxicity against human Bel7402 cells at 10 to 50 uM after 24 hrs by LDH assay; assay type: functional, cell-based; outline: as §3
MCF7 [9] = assay: Antitumor activity against human MCF7 cells xenografted in Balb/c nude mouse assessed as tumor growth inhibition at 20 mg/kg/day, iv for 4 weeks relative to control; assay type: functional; conditions: 672 h, read-out: TGI
Outline: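 Six-week-old male BALB/c nude mice received 1 × 10^6 MCF-7 cells subcutaneously in the right flank. After 7 d of tumor growth, mice were randomized into groups of six. Dosing was 20 mg/kg iv once daily for 28 days in 10% DMF/2% poloxamer/88% saline. Tumor volume (L × W²/2) and body weight were recorded every 2 days. Inhibition = (1 − mean treated/control tumor weight) × 100%.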

Mus musculus [10] = assay: Toxicity in Balb/c nude mouse xenografted with human MCF7 cells assessed as changes in body weight at 20 mg/kg/day, iv for 4 weeks measured once in 2 days during compound dosing; assay type: organism-based; conditions: in vivo
Outline: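 Mice received 1 × 10^6 tumor cells subcutaneously in the right flank: MCF-7 in male BALB/c nude mice aged six weeks, H22 in male ICR mice aged five weeks. After 7 d they were randomized (six or eight per group). Dosing was 20 mg/kg iv daily in 10% DMF/2% poloxamer/88% saline for 21 or 28 days; saline control. Body weight was recorded every 2 days.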

Mus musculus [11] = assay: Cardiotoxicity in Balb/c nude mouse xenografted with human MCF7 cells assessed as morphological changes in heart at 20 mg/kg/day, iv for 4 weeks by hematoxylin and eosin staining based microscopic method; assay type: toxicity, organism-based; conditions: in vivo, 672 h
Outline: (§4)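 Male BALB/c nude mice (6 weeks old) carrying subcutaneous MCF-7 xenografts (1 × 10^6 cells). Dosed iv 20 mg/kg daily for 28 days in 10% DMF/2% poloxamer/88% saline; six mice per group. Organs then fixed in 4% paraformaldehyde, paraffin-embedded, cut at 5 μm, stained with Harris hematoxylin and eosin-phloxine, and examined by light microscopy.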

Mus musculus [12] = assay: Hepatotoxicity in Balb/c nude mouse xenografted with human MCF7 cells assessed as morphological changes in liver at 20 mg/kg/day, iv for 4 weeks by hematoxylin and eosin staining based microscopic method; assay type: toxicity, organism-based; conditions: in vivo, 672 h; outline: as §4
Mus musculus [13] = assay: Nephrotoxicity in Balb/c nude mouse xenografted with human MCF7 cells assessed as morphological changes in kidney at 20 mg/kg/day, iv for 4 weeks by hematoxylin and eosin staining based microscopic method; assay type: toxicity, organism-based; conditions: in vivo, 672 h
Outline: (§5)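 Male BALB/c nude mice aged six weeks received 1 × 10^6 MCF-7 cells subcutaneously in the right flank. After 7 d they were randomized and dosed 20 mg/kg iv once daily in 10% DMF/2% poloxamer/88% saline; saline control. Heart, liver, spleen, lung and kidney were fixed in 4% paraformaldehyde, paraffin-embedded, sectioned at 5 μm, H&E stained and examined microscopically.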

Mus musculus [14] = assay: Toxicity in Balb/c nude mouse xenografted with human MCF7 cells assessed as morphological changes in lungs at 20 mg/kg/day, iv for 4 weeks by hematoxylin and eosin staining based microscopic method; assay type: organism-based; conditions: in vivo, 672 h; outline: as §5
Mus musculus [15] = assay: Toxicity in Balb/c nude mouse xenografted with human MCF7 cells assessed as morphological changes in spleen at 20 mg/kg/day, iv for 4 weeks by hematoxylin and eosin staining based microscopic method; assay type: organism-based; conditions: in vivo, 672 h; outline: as §5
[16] = Selectivity ratio of IC50 for human KB/CP4 cells to IC50 for human KB-3-1 cells
[17] = Selectivity ratio of IC50 for human L02 cells to IC50 for human Bel7402 cells

| IC50 (MGC-803) [µM] | IC50 (Bel-7402 [2]) [µM] | IC50 (MCF7 [3]) [µM] | IC50 (K562) [µM] | IC50 (KB 3-1) [µM] | IC50 (NCI-H460) [µM] | IC50 (BEL-7404 tumor cell line) [µM] | Compound | Activity (Bel-7402 [1]) | IC50 [4] [µM] | IC50 [5] [µM] | IC50 [6] [µM] | Activity (MCF7 [7]) | Activity (Bel-7402 [8]) | inhibition in vivo at 20 mg/kg/day (MCF7 [9]) [%] | Activity (Mus musculus [10]) | Activity (Mus musculus [11]) | Activity (Mus musculus [12]) | Activity (Mus musculus [13]) | Activity (Mus musculus [14]) | Ratio IC50 [16] | also measured |
| --- | --- | --- | --- | --- | --- | --- | --- | --- | --- | --- | --- | --- | --- | --- | --- | --- | --- | --- | --- | --- | --- |
| 9.06 | 5.41 | 17.9 | 4.33 | 13.2 | 20.5 | 17.9 | C=C1C(=O)[C@]23[C@H](O)[C@H]1CC[C@H]2[C@@]12CO[C@]3(O)[C@@H](O)[C@@H]1C(C)(C)CC[C@@H]2O [ORIDONIN] | – | 10.8 | 25.9 | 17.2 | inactive | inactive | 58.9 | Non-Toxic | Non-Toxic | Non-Toxic | Non-Toxic | Non-Toxic | – | Ratio IC50 [17]: 6; Activity (Mus musculus [15]): Non-Toxic |
| 5.58 | 3.43 | 11.1 | 2.79 | 16.7 | 19.2 | 16.2 | C=C1C(=O)[C@]23[C@H](O)[C@H]1CC[C@H]2[C@]12C=CC(=O)C(C)(C)[C@H]1[C@H](O)[C@]3(O)OC2 | Active | 16.1 | 54 | 15.1 | inactive | inactive | – | – | – | – | – | – | <1 | – |
| 1.02 | 0.45 | 0.18 | 1.27 | 6.21 | 2.44 | 6.56 | C=C1C(=O)[C@]23[C@H](OC(=O)c4cccc(C)c4)[C@H]1CC[C@H]2[C@]12C=CCC(C)(C)[C@H]1[C@H](O)[C@]3(O)OC2 | – | 1.01 | 14.2 | 3.42 | – | – | – | – | – | – | – | – | <1 | Ratio IC50 [17]: 14.58 |
| – | – | – | – | – | – | – | O=P1(N(CCCl)CCCl)NCCCO1 (stereo not drawn) [CYCLOPHOSPHAMIDE ANHYDROUS] | – | – | – | – | – | – | 64.6 | – | – | – | – | – | – | – |

| Compound | IC50 (MGC-803) [µM] | IC50 (Bel-7402 [2]) [µM] | IC50 (MCF7 [3]) [µM] | IC50 (K562) [µM] | IC50 (KB 3-1) [µM] | IC50 (NCI-H460) [µM] | IC50 (BEL-7404 tumor cell line) [µM] | Activity (Bel-7402 [1]) | IC50 [4] [µM] | IC50 [5] [µM] | IC50 [6] [µM] | Activity (MCF7 [7]) | Activity (Bel-7402 [8]) | inhibition in vivo at 20 mg/kg/day (MCF7 [9]) [%] | Activity (Mus musculus [10]) | Activity (Mus musculus [11]) | Activity (Mus musculus [12]) | Activity (Mus musculus [13]) | Activity (Mus musculus [14]) | Ratio IC50 [16] | also measured |
| --- | --- | --- | --- | --- | --- | --- | --- | --- | --- | --- | --- | --- | --- | --- | --- | --- | --- | --- | --- | --- | --- |
| C=C1C(=O)[C@]23[C@H](O)[C@H]1CC[C@H]2[C@]12C=CCC(C)(C)[C@H]1[C@H](O)[C@]3(O)OC2 | 1.22 | 1.59 | 1.99 | 0.22 | 5.16 | 2.69 | 3.91 | Active | 2.98 | 11.1 | 4.98 | inactive | inactive | 61.6 | Non-Toxic | Non-Toxic | Non-Toxic | Non-Toxic | Non-Toxic | <1 | Activity (Mus musculus [15]): Non-Toxic |
